We go through two compounds from ChEMBL document CHEMBL5532752, “Integrating a quinone substructure into histone deacetylase inhibitors to cope with Alzheimer's disease and cancer” (RSC Med Chem, 2024).

For series [1], the system named is Neurosphere. In words: Neuroprotective activity against C57BL/6N mouse neurosphere assessed as increase in NPCs spontaneous differentiation by measuring decrease in Nestin-positive cells at 2.5 to 5 uM measured after 7 days by immunofluorescence analysis. It is filed as functional, cell-based. To be noted: dose 2.5-5 µM, time 7.0 day. An outline of the steps: (§1)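 Thirty 7-day neurospheres plated on Matrigel-coated coverslips with 2.5 or 5 μM compound or DMSO, differentiated 7 days, fixed in 4% PFA, immunostained for Nestin, DCX, Olig2 or GFAP with Alexa 555 secondaries, DAPI counterstain. Intensity index = marker-positive intensity / total DAPI intensity; mean ± SD of 3 fields per condition.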

The test system of series [2] is SH-SY5Y. In words: Neuroprotective activity against H2O2-induced cytotoxicity in human SH-SY5Y cells assessed as increase in cell viability at 1 to 50 uM pretreated for 24 hrs followed by incubation for 1 hr with H2O2 and incubated in drug-free medium for 22 hrs by MUH reagent based spectrophotometric analysis. It is filed as functional. To be noted: dose 1-50 µM, time 25.0 hrs. The method, boiled down: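 SH-SY5Y pretreated 24 h with 1, 10 or 50 μM compound, exposed 1 h to H2O2, then 22 h recovery in drug-free complete medium. H2O2 level printed as 300 μM in methods but 600 μM in figure legend. Viability by MUH fluorescence (ex 330/em 450 nm) vs untreated cells; one-way ANOVA, Tukey.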

For series [3], the system named is HepG2. Nature of the series: Cytotoxicity against human HepG2 cells assessed as cell viability upto 10 uM incubated for 24 hrs by MTT assay. It is filed as toxicity, cell-based. To be noted: hepg2, 24 h. An outline of the steps:
(§2)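 HepG2 in MEM with 10% FBS, plated 1.5 × 10⁴ cells/well; after 24 h exposed to 0.010–100 μM compound or vehicle for 24 h. MTT (0.2 mg/mL in PBS) for 2 h at 37 °C, formazan dissolved in DMSO, absorbance at 570 nm. Viability relative to vehicle controls, mean ± SD, n = 4.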
A general note: Formazan colour is commonly taken as a measure of viable cells.

In series [4] the test system is Neurosphere. In words: Neuroprotective activity against C57BL/6N mouse neurosphere assessed as increase in NPCs spontaneous differentiation by measuring Olig2-positive cells at 2.5 to 5 uM measured after 7 days by immunofluorescence analysis. It is filed as functional, tissue-based. The following applies: dose 2.5-5 µM, time 7.0 day. An outline of the steps:
as §1

Series [5] relates to Neurosphere. In words: Neuroprotective activity against C57BL/6N mouse neurosphere assessed as increase in NPCs spontaneous differentiation by measuring increase in DCX-positive cells at 2.5 to 5 uM measured after 7 days by immunofluorescence analysis. It is filed as functional, cell-based. To be noted: dose 2.5-5 µM, time 7.0 day. The method, boiled down:
as §1

The nature of series [6]: Cytotoxicity against human HepG2 cells assessed as reduction in cell viability incubated for 24 hrs by MTT assay. It is filed as toxicity, cell-based. An outline of the steps: as §2
For series [7], the system named is Neurosphere. In words: Neuroprotective activity against C57BL/6N mouse neurosphere assessed as increase in NPCs spontaneous differentiation by measuring GFAP-positive cells at 2.5 to 5 uM measured after 7 days by immunofluorescence analysis. The following applies: dose 2.5-5 µM, time 7.0 day. It is filed as functional, tissue-based. The method, boiled down:
as §1

The subject of series [8] is SH-SY5Y. In words: Induction of cell cycle arrest in human SH-SY5Y cells assessed as proportion of cells at sub-G1 phase at 1 uM incubated for 72 hrs by propidium iodide staining based flow cytometry (reference value: 5.56%). Background: Flow cytometry measures light scatter and fluorescence of single cells or particles in a stream.
The test system of series [9] is SH-SY5Y. In words: Induction of apoptosis in human SH-SY5Y cells assessed as increase in PARP cleavage by measuring decrease in PARP protein expression at 10 uM incubated for 72 hrs by flow cytometry relative to control. Further details: scale not given: the % may be the effect or the level left. It is filed as functional. An outline of the steps: (§3)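 SH-SY5Y cells, cultured in DMEM with 10% FBS at 37 °C and 5% CO2, were treated for 72 h. Cells were fixed in 4% paraformaldehyde and permeabilized with 90% cold methanol. They were stained with anti-PARP (1:100) and then an Alexa Fluor 488 secondary (1:200). Mean fluorescence intensity was read by flow cytometry and expressed as fold change versus control cells.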

Series [10] relates to SH-SY5Y. In words: Cytotoxicity against human SH-SY5Y cells assessed as reduction in cell viability pretreated with SFN followed by compound treatment by MUH reagent based spectrophotometric analysis. It is filed as functional.
Series [11] concerns SH-SY5Y. Nature of the series: Induction of apoptosis in human SH-SY5Y cells assessed as increase in caspase-3 activity at 1 uM incubated for 72 hrs by colorimetric assay relative to control. It is filed as functional. An outline of the steps:
(§4)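 Cells treated 72 h, collected, PBS-rinsed, lysed on ice 10 min; protein quantified by Bradford. Lysates incubated 2 h at 37 °C with 2× reaction buffer containing 10 mM dithiothreitol and DEVD-pNA caspase-3 substrate. Free pNA read by absorbance at 405 nm; activity expressed as fold over untreated cells. At least 3 independent experiments.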

Series [12] deals with SH-SY5Y. In words: Induction of cell cycle arrest in human SH-SY5Y cells assessed as proportion of cells at sub-G1 phase at 10 uM incubated for 72 hrs by propidium iodide staining based flow cytometry (reference value: 5.56%).
For series [13], the system named is SH-SY5Y. Nature of the series: Induction of apoptosis in human SH-SY5Y cells assessed as increase in caspase-3 activity at 10 uM incubated for 72 hrs by colorimetric assay relative to control. It is filed as functional. The method, boiled down: as §4
The target in series [14] is Histone deacetylase (Homo sapiens) (UniProt Q13547+O15379+Q9UBN7+Q92769+Q9UQL6+Q8WUI4+Q9BY41+Q96DB2+P56524+Q9UKV0+Q969S8). In words: Inhibition of HDAC in human SH-SY5Y cells assessed as hyperacetylation of histone H2/H3 at 5 uM incubated for 6 hrs by western blot analysis. It is filed as cell-based. The method, boiled down: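 SH-SY5Y seeded at 20 × 10⁴ cells/cm², after 48 h given 5 μM compound or vehicle for 6 h. Nuclei isolated, histones acid-extracted (0.4 N H2SO4, 4 °C 1 h), acetone-precipitated, run on 15% gel and blotted with anti-acetyl-lysine antibody, ECL detection; densitometry normalized to H1.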
For orientation: In western blotting, separated proteins are transferred to a membrane and probed.

In series [15] the test system is SH-SY5Y. Nature of the series: Induction of apoptosis in human SH-SY5Y cells assessed as increase in PARP cleavage by measuring decrease in PARP protein expression at 1 uM incubated for 72 hrs by flow cytometry relative to control. The arrangement: scale not given: the % may be the effect or the level left. It is filed as functional. The method, boiled down: as §3

Series [16] deals with SH-SY5Y. In words: Induction of cell cycle arrest in human SH-SY5Y cells assessed as accumulation of cells at sub-G1 phase at 1 to 10 uM incubated for 72 hrs by propidium iodide staining based flow cytometry. It is filed as functional. To be noted: dose 1-10 µM. An outline of the steps:
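SH-SY5Y exposed to 1 or 10 μM for 72 h, collected, fixed in 70% ice-cold ethanol, stained with propidium iodide-containing cell-cycle reagent 30 min in the dark at room temperature, and analysed by flow cytometry for G0/G1, S, G2/M and sub-G1 fractions; one-way ANOVA, Bonferroni.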

The test system of series [17] is SH-SY5Y. Nature of the series: Cytotoxicity against human SH-SY5Y cells assessed as reduction in cell viability at 10 uM pretreated with antioxidant, NAC for 1 hr followed by incubation with drug for 24 hrs by MUH reagent based spectrophotometric analysis. It is filed as functional. An outline of the steps: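 SH-SY5Y pretreated 1 h with 2 mM NAC, then exposed to compound at 1 or 10 μM for 24 h. Viability read by MUH hydrolysis (0.01 mg/mL, 30 min, 37 °C; ex 330/em 450 nm) as percent of untreated cells; two-way ANOVA with Tukey post hoc.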

Activity calls are given as the source filed them. The rule behind the calls is not given here.

Take `CC1=C(NCCCCNC(=O)CS)C(=O)c2ccccc2C1=O`: the outcome in series [1] and in series [5] was Active. In addition, the result in series [2], in [4] and in [7] was inactive. In addition, the Activity result in series [3] is “Non-Toxic”. For the same compound, the IC50 (commonly the midpoint of a concentration-inhibition curve) at 24 h in [6] worked out at 25.5 µM.
Regarding `CC1=C(NCc2ccc(C(=O)Nc3ccccc3N)cc2)C(=O)c2ccccc2C1=O`, the Activity in series [8] came out at 28.03%; in series [9] it was 56.81%; in [12], 42.32%; in series [15], 44.81%. In addition, the result in series [10], in [16] and in [17] was Active. The results for the “fold change (FC)” value in series [11] and in series [13] were 1.2 and 1.7, respectively. In series [14], the inhibition entry was “Active”.
